Results from ChEMBL document CHEMBL1926535, “Novel pyridopyrazine and pyrimidothiazine derivatives as FtsZ inhibitors” (Bioorg Med Chem, 2011).
Values after ≈ are worked out from the molar mass of the structure shown.

Key:
[1] = Inhibition of purified bovine tubulin polymerization by light scattering assay; set-up: species or system Bos taurus
Method in brief: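 Tubulin polymerization assay. IC50 is the concentration that inhibits polymerization by 50%. Each compound was analyzed at least three times, reported as mean ± standard deviation.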

Vero = assay: Cytotoxicity against african green monkey Vero cells after 72 hrs by celltiter-glo assay; type: cell-based; conditions: chlorocebus sabaeus
Method in brief: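 Vero cells grown in culture with compound across a 10-point dose-response curve. CC50 is extrapolated as the concentration that inhibits cell growth by 50%. Each compound was assayed at least three times.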

[2] = target: T1, Cell division protein FtsZ (Mycobacterium tuberculosis, UniProt P9WN95); assay: Inhibition of Mycobacterium tuberculosis FtsZ polymerization expressed in Escherichia coli by light scattering assay
T1 sequence (P9WN95 whole entry): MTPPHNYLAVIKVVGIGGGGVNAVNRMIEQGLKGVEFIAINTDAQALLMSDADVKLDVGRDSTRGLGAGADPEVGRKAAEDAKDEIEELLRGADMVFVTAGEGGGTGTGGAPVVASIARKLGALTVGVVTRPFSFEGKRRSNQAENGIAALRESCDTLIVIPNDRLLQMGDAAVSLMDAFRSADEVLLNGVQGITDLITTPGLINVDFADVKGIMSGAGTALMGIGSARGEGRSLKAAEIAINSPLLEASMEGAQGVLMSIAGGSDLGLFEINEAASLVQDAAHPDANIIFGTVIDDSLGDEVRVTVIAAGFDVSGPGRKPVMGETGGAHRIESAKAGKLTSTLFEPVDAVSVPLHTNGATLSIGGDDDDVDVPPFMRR
Method in brief: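 Mtb FtsZ polymerization assay with each compound run at least three times. IC50 is the concentration that inhibits polymerization by 50%, reported as mean ± standard deviation.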

[3] = system: Mycobacterium tuberculosis; assay: Antituberculosis activity against Mycobacterium tuberculosis H37Rv ATCC 27294 after 7 days using alamar blue assay; type: functional; conditions: 168 h
Method in brief: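 Strain H37Rv growth measured over a 10-point dose-response curve. IC90, the concentration inhibiting bacterial growth by 90%, is extrapolated from the curve.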

[4] = system: Mycobacterium tuberculosis; assay: Antituberculosis activity against Mycobacterium tuberculosis H37Ra ATCC 25177 after 6 days using alamar blue dye by broth microdilution assay; type: functional; conditions: H37Ra ATCC 25177, 144 h
Method in brief: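 Strain H37Ra in a colorimetric Alamar blue broth microdilution assay using duplicate two-fold serial dilutions of drug.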

[5] = target: T2, Cell division protein FtsZ (Mycobacterium tuberculosis) (UniProt P9WN95); assay: Inhibition of Mycobacterium tuberculosis FtsZ polymerization expressed in Escherichia coli at 100 uM by light scattering assay
T2 sequence (whole entry): T1 sequence (P9WN95 whole entry)

Bos taurus = organism: Bos taurus; assay: Inhibition of purified bovine tubulin polymerization at 100 uM by light scattering assay
[6] = system: Mycobacterium tuberculosis; assay: Antitubercular activity against Mycobacterium tuberculosis infected in interferon-gamma-gene-disrupted C57BL/6 mouse model assessed as reduction in bacterial load in lung at 10 mg/kg, po administered daily; type: functional
Method in brief: (§1)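 Interferon-γ gene-disrupted C57BL/6 (GKO) mice infected with M. tuberculosis. Compound given at 10 mg/kg in 0.5% methyl cellulose by daily gavage for 9 days. Read-out is the reduction in bacterial load (Log10 CFU) in lungs or spleen versus untreated controls, with significance judged by P value (0.05 threshold).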

Mus musculus [7] = assay: Toxicity in C57BL/6 mouse model assessed as lethality at 300 mg/kg administered via gavage; type: organism-based; set-up: dose 300 mg/kg; conditions: in vivo, po
Method in brief: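 Acute maximum tolerated dose study in C57BL/6 mice. Escalating doses up to 300 mg/kg were given daily for 3 days by gavage in 0.5% methyl cellulose, and doses were scaled back if mortality or adverse effects appeared.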

Mus musculus [8] = assay: Toxicity in C57BL/6 mouse model assessed as adverse event at 100 mg/kg administered via gavage; type: organism-based; set-up: dose 100 mg/kg; conditions: in vivo, po
Method in brief: (§2)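 Acute maximum tolerated dose study in C57BL/6 mice. Escalating oral gavage doses up to 300 mg/kg were given daily for 3 days, formulated in 0.5% methyl cellulose. Dosage was scaled back if mortality or adverse effects were observed.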

Mus musculus [9] = assay: Toxicity in C57BL/6 mouse model assessed as adverse event at 30 mg/kg administered via gavage; type: organism-based; set-up: dose 30 mg/kg; conditions: in vivo, po; method in brief: as §2
[10] = system: Mycobacterium tuberculosis; assay: Antitubercular activity against Mycobacterium tuberculosis infected in interferon-gamma-gene-disrupted C57BL/6 mouse model assessed as reduction in bacterial load in spleen at 10 mg/kg, po administered daily; type: functional; method in brief: as §1
[11] = system: Mycobacterium tuberculosis; assay: Antitubercular activity against Mycobacterium tuberculosis infected in interferon-gamma-gene-disrupted C57BL/6 mouse model assessed as reduction in bacterial load in spleen at 10 mg/kg, po administered daily measured after 9 days; type: functional; method in brief: as §1
[12] = system: Mycobacterium tuberculosis; assay: Antitubercular activity against Mycobacterium tuberculosis infected in interferon-gamma-gene-disrupted C57BL/6 mouse model assessed as reduction in bacterial load in lung at 10 mg/kg, po administered daily measured after 9 days; type: functional; method in brief: as §1

Structure (SMILES) | IC50 [1] [µM] | CC50 (Vero) [µM] | IC50 [2] [µM] | IC90 [3] [µM] | MIC [4] [µM] | inhibition [5] [%] | inhibition (Bos taurus) [%] | log10cfu [6] | Activity (Mus musculus [7]) | Activity (Mus musculus [8]) | Activity (Mus musculus [9]) | log10cfu [10] | log10cfu [11] | log10cfu [12]
CCOC(=O)Nc1cc(NCCN(CC)CC)c2nc(-c3ccco3)c(-c3ccco3)nc2n1 | > 100 | 5.5 | 34.8 | > 100 | 8.7 (≈ 4.04 µg/mL) |  |  |  |  |  |  |  |  | 
CCOC(=O)Nc1cc(NCCN(C)C)c2nc(-c3ccccc3)c(-c3ccccc3)nc2n1 | > 100 | 0.7 | 54.6 | < 0.19 | ≤ 7.6 |  |  |  |  |  |  |  |  | 
CCOC(=O)Nc1cc(NCCCCN(CC)CC)c2nc(-c3cccs3)c(-c3cccs3)nc2n1 | > 100 | > 40 |  | > 100 | 0.23 (≈ 0.121 µg/mL) | 64 |  |  |  |  |  |  |  | 
CCOC(=O)Nc1nc(NCCCCN(CC)CC)c2c(n1)SC(c1ccccc1)C(c1ccccc1)=N2 (stereo not given) | 69.7 | > 40 | 46.2 | 18 | 52 (≈ 27.7 µg/mL) |  |  |  |  |  |  |  |  | 
CCOC(=O)Nc1nc(NC(C)CCCN(CC)CC)c2nc(-c3ccccc3)c(-c3ccccc3)nc2n1 (stereo not given) |  |  | 38.1 | 1.9 | 3.8 (≈ 2.01 µg/mL) |  | 24 |  |  |  |  |  |  | 
CCOC(=O)Nc1cc(NC(C)CCCN(CC)CC)c2nc(CC)c(CC)nc2n1 (stereo not given) | > 100 | > 40 | > 100 | > 50 | > 290 |  |  |  |  |  |  |  |  | 
CCOC(=O)Nc1nc(NC(C)CCCN(CC)CC)c2c(n1)SC(c1ccccc1)C(c1ccccc1)=N2 (stereo not given) | > 100 | > 40 | 46 | 21.7 | 49 (≈ 26.8 µg/mL) |  |  |  |  |  |  |  |  | 
CCOC(=O)Nc1cc(NCCN(CC)CC)c2nc(-c3ccccc3)c(-c3ccccc3)nc2n1 | > 100 | 2.7 |  | 0.38 | 1.7 (≈ 0.824 µg/mL) | 59 |  |  |  |  |  |  |  | 
CCOC(=O)Nc1cc(NC(C)CCCN(CC)CC)c2nc(-c3ccccn3)c(-c3ccccn3)nc2n1 (stereo not given) | > 100 | > 40 | 45.7 | > 100 | 54 (≈ 28.5 µg/mL) |  |  |  |  |  |  |  |  | 
CCOC(=O)Nc1cc(NCCN(CC)CC)c2nc(-c3cccs3)c(-c3cccs3)nc2n1 | > 100 | 6.3 | 21 | 0.92 | ≤ 7.9 |  |  |  |  |  |  |  |  | 
CCOC(=O)Nc1cc(NC(C)CCCN(CC)CC)c2nc(-c3ccco3)c(-c3ccco3)nc2n1 (stereo not given) | > 100 | > 40 | 26.8 | 7 | 3.6 (≈ 1.82 µg/mL) |  |  |  |  |  |  |  |  | 
CCOC(=O)Nc1cc(NC(C)CCCN(CC)CC)c2nc(C)c(C)nc2n1 (stereo not given) | > 100 | > 40 | > 100 | > 100 | > 290 |  |  |  |  |  |  |  |  | 
CCN(CC)CCCC(C)Nc1cc(N)nc2nc(-c3cccs3)c(-c3cccs3)nc12 (stereo not given) | > 100 | 5.9 | 29.5 | 4.1 | 17 (≈ 7.93 µg/mL) |  |  |  |  |  |  |  |  | 
CCOC(=O)Nc1cc(NCCN(C)C)c2nc(-c3ccco3)c(-c3ccco3)nc2n1 | > 100 | 37 | 34.1 | 29 | ≤ 7 |  |  |  |  |  |  |  |  | 
CCOC(=O)Nc1cc(NC(C)CCCN(CC)CC)c2nc(-c3ccccc3)c(-c3ccccc3)nc2n1 (stereo not given) | > 100 |  | 34.2 | < 0.19 | 0.47 (≈ 0.248 µg/mL) |  |  | 0.86 | Toxic | Toxic | Toxic | 0.5 |  | 
CCOC(=O)Nc1cc(NCCN(C)C)c2nc(-c3cccs3)c(-c3cccs3)nc2n1 | > 100 | 1.6 | 27.3 | < 0.19 | 1.1 (≈ 0.515 µg/mL) |  |  |  |  |  |  |  |  | 
CCOC(=O)Nc1cc(NCCCCN(CC)CC)c2nc(-c3ccco3)c(-c3ccco3)nc2n1 | 41 | > 40 | 16.4 | > 100 | 3.6 (≈ 1.77 µg/mL) |  |  |  |  |  |  |  |  | 
CCN(CC)CCCC(C)Nc1cc(N)nc2nc(-c3ccco3)c(-c3ccco3)nc12 (stereo not given) | > 100 | 14 | 18.6 | > 100 | 150 (≈ 65.2 µg/mL) |  |  |  |  |  |  |  |  | 
CCOC(=O)Nc1cc(NC(C)CCCN(CC)CC)c2nc(-c3cccs3)c(-c3cccs3)nc2n1 (stereo not given) | > 100 | > 40 | 34.3 | < 0.19 | 0.43 (≈ 0.232 µg/mL) |  |  |  |  |  |  |  | 0.58 | 0.51
CCOC(=O)Nc1cc(NCCCCN(CC)CC)c2nc(-c3ccccc3)c(-c3ccccc3)nc2n1 |  | 1.8 | 52 | < 0.19 | 0.24 (≈ 0.123 µg/mL) |  | 40 |  |  |  |  |  |  | 
